Reference: ChEMBL document CHEMBL4177578, “Synthesis, pharmacological activities and molecular docking studies of pyrazolyltriazoles as anti-bacterial and anti-inflammatory agents” (Bioorg Med Chem, 2017)
In brackets after ≈: the same amount, converted by molar mass. Activity calls are given as the source filed them. No cut-off for these calls is given here.

Legend:
U-937 [1] = assay: Anti-inflammatory activity in human U937 cells assessed as inhibition of LPS-induced TNFalpha production at 10 uM pre-incubated for 1 hr before LPS stimulation for 24 hrs by ELISA method; format: functional
Method in brief: (§1)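 Human U937 cells grown in RPMI1640 with 10% FBS at 37 °C, 5% CO2. Differentiated with PMA 30 ng/ml for 24 h. Test compounds added for 1 h, then LPS 1 µg/ml for 24 h. TNF-α and IL-6 in supernatant measured by ELISA. Three independent experiments.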

Salmonella typhi [2] = assay: Antimicrobial activity against Salmonella typhi at 1 mg/ml incubated for 20 to 30 mins followed by incubation for 24 hrs at 37 degC by agar plate method; format: functional, Salmonella enterica subsp. enterica serovar Typhi; conditions: for zone of inhibition at 1000 µg/mL: Salmonella enterica, read-out: DIZ; for diameter of the inhibition zone (DIZ): Salmonella enterica subsp. enterica serovar Typhi
Method in brief: (§2)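 Agar well diffusion on nutrient agar. Plates swabbed with 60 µL inoculum, 8 mm wells loaded with 100 µL sample at 1.0 mg/mL, streptomycin standard and control in separate wells. Plates held 20–30 min at 4 °C for diffusion, then 24 h at 37 °C. Zone diameter read in mm; triplicate.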

Salmonella paratyphi [3] = assay: Antimicrobial activity against Salmonella paratyphi at 1 mg/ml incubated for 20 to 30 mins followed by incubation for 24 hrs at 37 degC by agar plate method; format: functional, Salmonella enterica subsp. enterica serovar Paratyphi A; conditions: for zone of inhibition at 1000 µg/mL: Salmonella enterica, read-out: DIZ; for diameter of the inhibition zone (DIZ): Salmonella enterica subsp. enterica serovar Paratyphi A; method in brief: as §2
[4] = Anti-inflammatory activity at 50 ug/ml using bovine serum albumin and egg albumin proteins incubated at 37 degC for 20 mins and then heated to 95 degC for 20 mins by UV-visible Spectrophotometry based protein denaturation method; format: functional
Method in brief: (§3)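 Albumin (bovine serum or egg) at 1% in 50 mM sodium phosphate buffer pH 6.4. Mixture is 0.1 ml test sample (1 mg/ml) plus 0.2 ml albumin, made to 5 ml with buffer. Held 37 °C for 20 min, then 95 °C for 20 min. Cooled to room temperature, turbidity read at 660 nm. % inhibition = (Abs control − Abs sample)/Abs control × 100. Triplicate, averaged.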

[5] = Anti-inflammatory activity at 100 ug/ml using bovine serum albumin and egg albumin proteins incubated at 37 degC for 20 mins and then heated to 95 degC for 20 mins by UV-visible Spectrophotometry based protein denaturation method; format: functional; method in brief: as §3
[6] = Anti-inflammatory activity using bovine serum albumin and egg albumin proteins incubated at 37 degC for 20 mins and then heated to 95 degC for 20 mins by UV-visible Spectrophotometry based protein denaturation method; format: functional; method in brief: as §3
U-937 [7] = assay: Anti-inflammatory activity in human U937 cells assessed as inhibition of LPS-induced IL6 production at 10 uM pre-incubated for 1 hr before LPS stimulation for 24 hrs by ELISA method; format: functional; method in brief: as §1
Micrococcus luteus [8] = assay: Antimicrobial activity against Micrococcus luteus at 1 mg/ml incubated for 20 to 30 mins followed by incubation for 24 hrs at 37 degC by agar plate method; format: functional
Method in brief: (§4)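 Agar well diffusion on nutrient agar. Plates swabbed with 60 µL inoculum; 8 mm wells loaded with 100 µL of compound at 1.0 mg/mL. Held 20–30 min at 4 °C for diffusion, then 24 h at 37 °C. Inhibition zone diameter read in mm. Triplicate.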

Staphylococcus aureus = assay: Antimicrobial activity against Staphylococcus aureus at 1 mg/ml incubated for 20 to 30 mins followed by incubation for 24 hrs at 37 degC by agar plate method; format: functional; method in brief: as §4
Micrococcus luteus [9] = assay: Antimicrobial activity against Micrococcus luteus incubated for 12 to 16 hrs by tube dilution method; format: functional
Method in brief: (§5)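 Tube dilution, serial from 500 to 1.9 µg/mL, plus drug-free control tube. Each tube inoculated with 1 mL culture at OD 0.2, incubated 37 °C for 12–16 h. MIC is the lowest concentration with no growth by turbidity. MBC is found by plating each tube on nutrient agar: the lowest concentration at which all cells are killed.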

Micrococcus luteus [10] = assay: Antimicrobial activity against Micrococcus luteus incubated for 12 to 16 hrs followed by plating in nutrient agar by tube dilution method; format: functional; method in brief: as §5
Salmonella typhi [11] = assay: Antimicrobial activity against Salmonella typhi incubated for 12 to 16 hrs by tube dilution method; format: functional; conditions: Salmonella enterica subsp. enterica serovar Typhi
Method in brief: (§6)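 Broth tube dilution, two-fold serial dilutions from 500 to 1.9 µg/mL plus a drug-free control tube. Each tube inoculated with 1 mL culture at OD 0.2 (~McFarland standard), 37 °C for 12-16 h. Turbidity compared with the control tube. MIC is the lowest concentration giving complete growth inhibition.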

Salmonella typhi [12] = assay: Antimicrobial activity against Salmonella typhi incubated for 12 to 16 hrs followed by plating in nutrient agar by tube dilution method; format: functional; conditions: Salmonella enterica subsp. enterica serovar Typhi
Method in brief: (§7)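 After 12-16 h at 37 °C in tube dilution (500 to 1.9 µg/mL; 1 mL inoculum at OD 0.2), the culture from each tube was plated on nutrient agar. MBC is the concentration at which cells are completely killed.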

Salmonella paratyphi [13] = assay: Antimicrobial activity against Salmonella paratyphi incubated for 12 to 16 hrs by tube dilution method; format: functional; conditions: Salmonella enterica subsp. enterica serovar Paratyphi A; method in brief: as §6
Salmonella paratyphi [14] = assay: Antimicrobial activity against Salmonella paratyphi incubated for 12 to 16 hrs followed by plating in nutrient agar by tube dilution method; format: functional; conditions: Salmonella enterica subsp. enterica serovar Paratyphi A; method in brief: as §7

Structure (SMILES)	inhibition at 10 µM (U-937 [1])	zone of inhibition at 1000 µg/mL (Salmonella typhi [2])	zone of inhibition at 1000 µg/mL (Salmonella paratyphi [3])	inhibition [4]	inhibition [5]	IC50 [6]	inhibition at 10 µM (U-937 [7])	zone of inhibition at 1000 µg/mL (Micrococcus luteus [8]; read-out: DIZ)	diameter of the inhibition zone (DIZ) (Micrococcus luteus [8])	diameter of the inhibition zone (DIZ) (Staphylococcus aureus)	diameter of the inhibition zone (DIZ) (Salmonella typhi [2])	diameter of the inhibition zone (DIZ) (Salmonella paratyphi [3])	MIC (Micrococcus luteus [9])	MBC (Micrococcus luteus [10])	MIC (Salmonella typhi [11])	MBC (Salmonella typhi [12])	MIC (Salmonella paratyphi [13])	MBC (Salmonella paratyphi [14])
Cc1ccc(-c2nn(-c3ccccc3)cc2Cn2cc(CO)nn2)cc1	14.8%	15 mm	14 mm	21.6%	38.8%	128.89 µg/mL (≈ 373 µM)	42%											
OCc1cn(Cc2cn(-c3ccc(Cl)cc3)nc2-c2ccccc2)nn1	12.7%	19.5 mm	16.5 mm	55.2%	78.5%	63.74 µg/mL (≈ 174 µM)	38.8%	11.5 mm										
Cc1ccc(-n2cc(CO)c(-c3ccccc3)n2)cc1C	8.35%	14.5 mm	12 mm	66.4%	83.6%	59.79 µg/mL (≈ 215 µM)	46.4%											
Cc1ccc(-n2cc(CO)c(-c3ccccc3)n2)cc1		17 mm	12.5 mm	40.5%	68.1%	73.42 µg/mL (≈ 278 µM)	23.8%											
OCc1cn(-c2ccccc2)nc1-c1ccccc1	1.44%	11.5 mm	14 mm	75.9%	87.9%	56.86 µg/mL (≈ 227 µM)	19.6%											
OCc1cn(-c2ccccc2)nc1-c1ccc(Cl)cc1Cl	4.92%	13.5 mm	11.5 mm	60.3%	80.2%	62.37 µg/mL (≈ 195 µM)	18.3%											
OCc1cn(Cc2cn(-c3ccccc3)nc2-c2ccc(Cl)cc2Cl)nn1	9.9%	14 mm	17 mm	50.9%	76.7%	65.17 µg/mL (≈ 163 µM)	39.6%											
OCc1cn(-c2ccccc2)nc1-c1ccc(Cl)cc1	3.32%		12 mm	67.2%	83.6%	59.79 µg/mL (≈ 210 µM)	24.1%											
Clc1ccc(-c2cn(Cc3cn(-c4ccccc4)nc3-c3ccccc3)nn2)cc1				inactive	inactive	Not Active			inactive	inactive	inactive	inactive	inactive	inactive	inactive	inactive	inactive	inactive
[N-]=[N+]=NCc1cn(-c2ccccc2)nc1-c1ccc(Cl)cc1Cl				inactive	inactive	Not Active			inactive	inactive	inactive	inactive	inactive	inactive	inactive	inactive	inactive	inactive
[N-]=[N+]=NCc1cn(-c2ccccc2)nc1-c1ccccc1				inactive	inactive	Not Active			inactive	inactive	inactive	inactive	inactive	inactive	inactive	inactive	inactive	inactive
CCOC(=O)c1nnn(Cc2cn(-c3ccc(C)cc3)nc2-c2ccccc2)c1C(=O)OCC				inactive	inactive	Not Active			inactive	inactive	inactive	inactive	inactive	inactive	inactive	inactive	inactive	inactive
CCOC(=O)c1nnn(Cc2cn(-c3ccccc3)nc2-c2ccc(Cl)cc2)c1C(=O)OCC				inactive	inactive	Not Active			inactive	inactive	inactive	inactive	inactive	inactive	inactive	inactive	inactive	inactive
Cc1ccc(-n2cc(CN=[N+]=[N-])c(-c3ccccc3)n2)cc1				inactive	inactive	Not Active			inactive	inactive	inactive	inactive	inactive	inactive	inactive	inactive	inactive	inactive
